Measured values from ChEMBL document CHEMBL3297737, “Discovery of the first potent and orally available agonist of the orphan G-protein-coupled receptor 52” (J Med Chem, 2014).
Active and inactive are the calls of the source. No cut-off for these calls is given here.

Tests used:
[1] = target: T1, G-protein coupled receptor 52 (Homo sapiens, UniProt Q9Y2T5); assay: Agonist activity at human GPR52 expressed in CHO cells assessed as cAMP production after 30 mins by Alphascreen assay; format: functional, cell-based
T1 sequence (Q9Y2T5 whole entry): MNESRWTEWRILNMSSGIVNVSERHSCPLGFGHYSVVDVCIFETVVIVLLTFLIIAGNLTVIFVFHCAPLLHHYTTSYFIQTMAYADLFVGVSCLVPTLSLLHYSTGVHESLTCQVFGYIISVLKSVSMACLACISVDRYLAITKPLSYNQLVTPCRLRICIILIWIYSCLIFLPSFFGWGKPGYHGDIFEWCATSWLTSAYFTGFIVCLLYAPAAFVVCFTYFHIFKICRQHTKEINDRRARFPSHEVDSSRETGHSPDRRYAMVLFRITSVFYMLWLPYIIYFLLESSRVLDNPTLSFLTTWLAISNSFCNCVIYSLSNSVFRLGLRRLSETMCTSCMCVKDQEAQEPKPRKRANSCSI

[2] = target: T1, G-protein coupled receptor 52; assay: Agonist activity at human GPR52 expressed in CHO cells assessed as cAMP production after 30 mins by Alphascreen assay relative to N-(2-Hydroxyethyl)-3-{2-[3-(trifluoromethyl)benzyl]-1-benzofuran-4-yl}benzamide; format: functional, cell-based
[3] = test system: Mus musculus; assay: Toxicity in ICR mouse assessed as extrapyramidal side effects at 100 mg/kg, po after 1 to 2 hrs; format: organism-based; set-up: dose 100 mg/kg, route oral; details: in vivo
Summary of the method: (§1)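 Male ICR mice, 6–7 weeks old, dosed orally (10–100 mg/kg). Tested 1 and 2 h post-dose by placing forepaws on a steel bar, hind legs on the surface. Time holding immobile posture recorded, capped at 30 s. Three trials averaged per mouse. n = 6 per group. Williams test versus vehicle.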

[4] = species on record: Homo sapiens; assay: Agonist activity at AMPA receptor (unknown origin)
[5] = target: D(2) dopamine receptor (Homo sapiens) (UniProt P14416); assay: Agonist activity at dopamine D2 receptor (unknown origin)
Chain of D(2) dopamine receptor (Homo sapiens) (P14416 whole entry): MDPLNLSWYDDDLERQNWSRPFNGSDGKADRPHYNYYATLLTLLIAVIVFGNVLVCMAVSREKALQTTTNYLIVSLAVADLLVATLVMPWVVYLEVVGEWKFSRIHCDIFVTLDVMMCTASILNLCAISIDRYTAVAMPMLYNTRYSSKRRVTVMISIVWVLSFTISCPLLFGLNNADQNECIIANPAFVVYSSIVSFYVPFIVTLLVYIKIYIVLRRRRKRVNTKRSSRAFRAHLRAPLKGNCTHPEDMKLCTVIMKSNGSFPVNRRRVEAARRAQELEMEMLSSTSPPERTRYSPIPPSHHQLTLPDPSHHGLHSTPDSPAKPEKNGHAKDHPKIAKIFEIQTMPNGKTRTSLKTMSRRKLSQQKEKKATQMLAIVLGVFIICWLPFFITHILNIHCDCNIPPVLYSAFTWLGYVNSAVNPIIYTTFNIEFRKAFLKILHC

[6] = AUC (0 to 8 hrs) in mouse at 1 mg/kg, po administered via cassette dosing; format: ADME, organism-based; set-up: time < 8 hr, dose 1 mg/kg, route oral; details: plasma
Summary of the method: (§2)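 Mouse cassette dosing at 0.1 mg/kg iv and 1 mg/kg po. Plasma Cmax, AUC0–8h and oral bioavailability determined.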

[7] = test system: Mus musculus; assay: Toxicity in ICR mouse assessed as cataleptogenic effect at 100 mg/kg, po after 1 to 2 hrs; format: organism-based; set-up: dose 100 mg/kg, route oral; details: in vivo; summary of the method: as §1
[8] = target: D(1A) dopamine receptor (Homo sapiens) (UniProt P21728); assay: Agonist activity at dopamine D1 receptor (unknown origin)
Chain of D(1A) dopamine receptor (Homo sapiens) (P21728 whole entry): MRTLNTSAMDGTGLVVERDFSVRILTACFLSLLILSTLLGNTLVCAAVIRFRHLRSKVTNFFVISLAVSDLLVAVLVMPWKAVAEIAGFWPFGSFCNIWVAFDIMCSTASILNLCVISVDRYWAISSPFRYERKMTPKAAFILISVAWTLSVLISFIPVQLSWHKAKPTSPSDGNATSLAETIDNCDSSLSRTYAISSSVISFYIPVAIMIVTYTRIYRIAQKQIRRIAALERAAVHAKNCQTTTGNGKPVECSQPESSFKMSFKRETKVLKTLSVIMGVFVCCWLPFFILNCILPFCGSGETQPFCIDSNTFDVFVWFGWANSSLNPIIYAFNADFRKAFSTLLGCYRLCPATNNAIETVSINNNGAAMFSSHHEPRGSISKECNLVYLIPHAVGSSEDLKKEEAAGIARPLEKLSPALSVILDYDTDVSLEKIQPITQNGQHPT

[9] = target: Glutamate [NMDA] receptor (Homo sapiens) (UniProt Q05586+Q12879+Q13224+O15399+O60391+Q14957+Q8TCU5); assay: Agonist activity at NMDA receptor (unknown origin)
[10] = Ratio of AUC from brain to plasma in mouse at 30 mg/kg, po; format: ADME, organism-based; set-up: dose 30 mg/kg, route oral; details: read-out: Ratio AUC
Summary of the method: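 Brain/plasma AUC ratio determined in mice after oral administration of 30 mg/kg.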

[11] = Cmax in mouse at 1 mg/kg, po administered via cassette dosing; format: ADME, organism-based; set-up: dose 1 mg/kg, route oral; details: in vivo; summary of the method: as §2
[12] = species on record: Homo sapiens; assay: Agonist activity at 5HT2 receptor (unknown origin)
[13] = target: D(1A) dopamine receptor (Homo sapiens) (UniProt P21728); assay: Agonist activity at human dopamine D1 receptor expressed in CHO cells; format: cell-based
Summary of the method: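 cAMP production measured in CHO cells expressing human dopamine D1 receptor (DRD1). Mean ± SD, n = 4.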

[14] = test system: Mus musculus; assay: Antipsychotic activity against methamphetamine-induced hyperlocomotion in ICR mouse at 3 mg/kg, po administered 60 mins prior to methamphetamine challenge measured 150 mins post compound challenge; format: functional, organism-based; set-up: dose 3 mg/kg
Summary of the method: (§3)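 Male ICR mice, 7–8 weeks old, each in its own cage. Locomotor activity monitored. Compound given orally (1–30 mg/kg) after 60 min habituation. Methamphetamine 2 mg/kg sc injected 60 min later. Activity counts recorded for 150 min after compound dosing. n = 6–7 per group. Williams test versus vehicle + methamphetamine.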

[15] = test system: Mus musculus; assay: Antipsychotic activity against methamphetamine-induced hyperlocomotion in po dosed ICR mouse administered 60 mins prior to methamphetamine challenge measured 150 mins post compound challenge; format: functional, organism-based; summary of the method: as §3
[16] = Oral bioavailability in mouse at 1 mg/kg administered via cassette dosing; format: ADME, organism-based; details: in vivo; summary of the method: as §2
[17] = target: T1, G-protein coupled receptor 52; assay: Agonist activity at human GPR52 expressed in CHO cells assessed as cAMP production at 10 uM after 30 mins by Alphascreen assay; format: functional, cell-based
[18] = target: T1, G-protein coupled receptor 52; assay: Agonist activity at GPR52 (unknown origin)
[19] = target: T1, G-protein coupled receptor 52; assay: Agonist activity at GPR52 (unknown origin) relative to control

## O=C(NCCO)c1cccc(-c2cccc3c2CC(Cc2cccc(C(F)(F)F)c2)O3)c1 (racemic)
[1]
  EC50: 0.646 µM
[2]
  Emax: 45.9%

## COCCNC(=O)c1cccc(-c2cccc3cc(Cc4cc(F)cc(Cl)c4)sc23)c1
[3]
  Activity: Non-toxic
[1]
  EC50: 0.0295 µM
[4]
  Activity: inactive
[5]
  Activity: inactive
[6]
  AUC(0-t) at 8 h: 614 ng·h/mL
[7]
  Activity: Non-toxic
[8]
  Activity: inactive
[9]
  Activity: inactive
[10]
  Kp: 0.94
[2]
  Emax: 79.8%
[11]
  Cmax: 108 ng/mL
[12]
  Activity: inactive
[13]
  Activity: inactive
[14]
  Activity: Active
[15]
  Activity: Dose-dependent effect
[16]
  bioavailability: 73%

## O=C(NCCO)c1cccc(-c2cccc3cn(Cc4cccc(C(F)(F)F)c4)nc23)c1
[1]
  EC50: 0.0646 µM
[2]
  Emax: 69.7%

## Cc1c(Cc2cccc(C(F)(F)F)c2)oc2cccc(-c3cccc(C(=O)NCCO)c3)c12
[1]
  EC50: > 10 µM
[17]
  Activity: 20%

## COc1ccc(-c2ccnc(NCCc3ccc(OC)c(OC)c3)n2)cc1
[1]
  EC50: > 10 µM
[17]
  Activity: 33%

## Cc1c(Cc2cccc(C(F)(F)F)c2)oc2c(-c3cccc(C(=O)NCCO)c3)cccc12
[1]
  EC50: 0.0813 µM
[2]
  Emax: 71.5%

## O=C(NCCO)c1cccc(-c2cccc3cc(Cc4cccc(C(F)(F)F)c4)oc23)c1
[1]
  EC50: 0.0347 µM
[2]
  Emax: 74.8%

## NC(=O)CNC(=O)c1cccc(-c2cccc3cc(Cc4cccc(C(F)(F)F)c4)sc23)c1
[1]
  EC50: 0.055 µM
[2]
  Emax: 102%

## O=C(NCCO)c1cccc(-c2cccc(OCCc3cccc(C(F)(F)F)c3)n2)c1
[18]
  EC50: 0.646 µM
[19]
  Emax: 73.1%

## COCCNC(=O)c1cccc(-c2cccc3cc(Cc4cccc(C(F)(F)F)c4)sc23)c1
[1]
  EC50: 0.0427 µM
[2]
  Emax: 85%

## O=C(NCCO)c1cccc(-c2cccc3sc(Cc4cccc(C(F)(F)F)c4)cc23)c1
[1]
  EC50: 0.038 µM
[2]
  Emax: 68.6%

## O=C(NCCO)c1cccc(-c2cccc3cc(Cc4cccc(C(F)(F)F)c4)sc23)c1
[1]
  EC50: 0.0372 µM
[2]
  Emax: 79.6%

## O=C(NCCO)c1cccc(-c2cccc3nn(Cc4cccc(C(F)(F)F)c4)cc23)c1
[1]
  EC50: 0.0389 µM
[2]
  Emax: 79.1%

## O=C(NCCO)c1cccc(-c2cccc3oc(Cc4cccc(C(F)(F)F)c4)cc23)c1
[1]
  EC50: 0.0282 µM
[2]
  Emax: 85.7%

## NC(=O)CNC(=O)c1cccc(-c2ccc(F)c3cc(Cc4cccc(C(F)(F)F)c4)sc23)c1
[1]
  EC50: 0.0832 µM
[2]
  Emax: 107%

## O=C(NCCO)c1cccc(-c2cccc3c2OC(Cc2cccc(C(F)(F)F)c2)C3)c1 (racemic)
[1]
  EC50: 0.209 µM
[2]
  Emax: 56.1%

## O=C(NCCO)c1cccc(-c2cccc(OCCc3cc(F)cc(Cl)c3)n2)c1
[18]
  EC50: 0.347 µM
[19]
  Emax: 79%
